Measurements: article PMC10363772 (RSC Advances, 2023)
≈ marks a conversion by molar mass, not a printed value.

Columns and labels:
[1] = molecular target: rat intestinal α-glucosidase; assay: α-Glucosidase inhibition assay; assay type: biochemical; conditions: for α-glucosidase inhibition: at 100 μg mL^−1
β-glucosidase = assay: β-Glucosidase inhibition assay; assay type: biochemical; conditions: for β-glucosidase inhibition: at 100 μg mL^−1
α-amylase = molecular target: T1, α-amylase (Sus scrofa, UniProt P00690); assay: α-Amylase inhibitory assay; assay type: biochemical; conditions: at 100 μg mL^−1
T1 sequence (P00690 16-511): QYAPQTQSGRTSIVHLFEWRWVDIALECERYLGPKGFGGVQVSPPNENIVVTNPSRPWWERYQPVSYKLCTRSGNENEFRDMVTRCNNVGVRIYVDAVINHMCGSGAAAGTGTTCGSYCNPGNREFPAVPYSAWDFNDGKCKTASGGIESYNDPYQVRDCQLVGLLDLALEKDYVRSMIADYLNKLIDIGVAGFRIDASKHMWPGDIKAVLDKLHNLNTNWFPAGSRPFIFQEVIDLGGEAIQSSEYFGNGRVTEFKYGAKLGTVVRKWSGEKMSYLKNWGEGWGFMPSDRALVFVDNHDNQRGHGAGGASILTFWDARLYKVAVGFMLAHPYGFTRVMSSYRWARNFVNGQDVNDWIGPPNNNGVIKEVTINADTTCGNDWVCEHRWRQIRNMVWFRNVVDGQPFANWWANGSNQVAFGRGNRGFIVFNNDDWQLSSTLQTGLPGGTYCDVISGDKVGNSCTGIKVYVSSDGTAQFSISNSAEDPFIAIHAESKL

[2] = DPPH free radical scavenging assay; conditions: at 75 μg mL^−1
Summary of the method: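 Test samples were mixed with 3.0 mL of 0.1 mM DPPH in methanol, shaken vigorously, and held 30 min at room temperature in the dark. Absorbance was read at 515 nm and % scavenging calculated. BHT was the positive control and methanol the negative control.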

[3] = Solubility studies of nano-curcumin in water; assay type: physicochemical; conditions: deionized water
Summary of the method: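 Each test sample was stirred in 30 mL deionized water at room temperature for 24 h to make a saturated solution. Undissolved particles were removed by centrifugation, and the liquid was filtered through a PTFE membrane. The filtrate was diluted with an equal volume of deionized water, and dissolved curcumin was quantified by UV/Vis absorbance at 422 nm.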

Structure (SMILES)	IC50, mean ± SD, α-Glucosidase [1]	α-glucosidase inhibition [1]	IC50, mean ± SD, β-Glucosidase (β-glucosidase)	β-glucosidase inhibition (β-glucosidase)	α-amylase inhibition (α-amylase)	DPPH free radical scavenging activity [2]	solubility at 24 h [3]	solubility thermodynamic at 24 h ([3]; water, thermodynamic from solid)
C[C@H]1O[C@H](O[C@H]2[C@H](O)[C@@H](O)[C@@H](O[C@H]3[C@H](O)[C@@H](O)C(O)O[C@@H]3CO)O[C@@H]2CO)[C@H](O)[C@@H](O)[C@@H]1N[C@H]1C=C(CO)[C@@H](O)[C@H](O)[C@H]1O (stereo partly drawn) [Acarbose, acarbose]	45.76 ± 0.13 µg/mL (≈ 70.9 µM)	66.04 ± 0.18%	45.55 ± 0.21 µg/mL (≈ 70.6 µM)	66.05 ± 0.47%	68.74 ± 0.28%			
Cc1cc(C(C)(C)C)c(O)c(C(C)(C)C)c1 [BHT, Butylated hydroxytoluene]						50.48 ± 1.11%		
COc1cc(/C=C/C(=O)CC(=O)/C=C/c2ccc(O)c(OC)c2)ccc1O [Curcumin, diferuloylmethane]		47.87 ± 0.31%	51.92 ± 0.14 µg/mL (≈ 141 µM)	50.38 ± 0.11%		45.63 ± 0.78%	0.98 µg/mL (≈ 2.66 µM)	2.68 µM (≈ 0.987 µg/mL)
